CSN deneddyl inh: inhibitors of CSN-mediated cullin deneddylation, primary screen, biochemical, fluorescence polarization, uHTS; AID 651999, 2013; Purified CSN, SCF-Nedd8-OG deneddylation; 360,000 tested, 0.38% active; inhibition, % at 12.5 µM;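 active means pattern-corrected inhibition above about 35%, with an unprinted fluorescence ratio check between 0.5 and 1.5, limit read from the data, passing the limit was not always enough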
Target sequence (Q92905 whole entry, looked up, one chain of several): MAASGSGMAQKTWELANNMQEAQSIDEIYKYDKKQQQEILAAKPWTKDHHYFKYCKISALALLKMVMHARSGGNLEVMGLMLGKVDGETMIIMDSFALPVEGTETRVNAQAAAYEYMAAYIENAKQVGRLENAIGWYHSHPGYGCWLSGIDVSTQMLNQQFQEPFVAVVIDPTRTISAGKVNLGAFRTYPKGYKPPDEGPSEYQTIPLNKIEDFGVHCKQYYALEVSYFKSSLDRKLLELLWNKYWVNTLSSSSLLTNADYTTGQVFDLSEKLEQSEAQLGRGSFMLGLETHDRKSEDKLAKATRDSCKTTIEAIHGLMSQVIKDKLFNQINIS
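Detection – fluorescence polarization · System – HEK293T-derived human Csn5 enzyme · Controls – substrate-only high control, full reaction low control · Timing – 90 min, room temperature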
Rpn11 inh: Rpn11 (PSMD14) deubiquitinase inhibitors, primary screen, biochemical, fluorescence polarization, uHTS; 26S proteasome non-ATPase regulatory subunit 14 (Homo sapiens), O00487; human 26S proteasome, Ub4-pepOG fluorescence polarization; 20S core pre-blocked with epoxomicin; inhibition, % at 20 µM; 360,000 tested, 0.59% active; AID 588493, 2011;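 active means inhibition at 20 µM, scaled to each plate's controls, above about 33%, limit read from the data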
SKN-1 block: suppressors of acrylamide-induced Pgst-4::GFP reporter in worms, primary screen, SKN-1 inhibitor project, whole organism, uHTS, GFP/RFP fluorescence ratio, strain VP596 | C. elegans VP596 Pgst-4::GFP/RFP ratio, 24 h | inhibition, % at 21.8 µM | 360,000 tested, 0.49% active;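 active means interference check ratio from 0.5 to 1.5 plus GFP to RFP signal ratio inhibition reaching or exceeding a fixed threshold, cut at about 30% in these data, passing the limit was not always enough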
SUMO1 PPI mod: modulators of SUMO1 protein-protein interactions, primary screen, biochemical, uHTS; 360,000 tested, 0.33% active; inhibition, % at 20 µM; AID 602429, 2012; SUMO1 binding to a labelled peptide, TR-FRET, 1 h; in the data active means inhibition above about 37%
MT1-MMP act inh: blockers of MT1-MMP proenzyme processing, primary screen, HT1080 RFP-PRO-GFP cells, GFP/RFP fluorescence | Matrix metalloproteinase-14 (Homo sapiens), P50281 | GFP/RFP ratio fluorescence, overnight; percent of plate control window, DMSO zero | GFP/RFP ratio change, % at 20 µM | 360,000 tested, 0.061% active | AID 651647, 2012;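 active means GFP/RFP ratio change of at least 30% with cell ATP level not reduced by more than half and red fluorescence within 50% of control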
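Compound: 20 µM single dose, 1% DMSO / System: HT1080 RFP-PRO-GFP cells / Controls: DMSO and RFP-L50D-GFP cell wells / Read-out basis: GFP/RFP fluorescence ratio / Schedule: overnight compound exposure at 37 °C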
DNMT1 block: human DNMT1 methyltransferase inhibitors, primary screen, biochemical, molecular beacon, fluorescence, HinP1I cleavage, uHTS | DNA (cytosine-5)-methyltransferase 1 (Homo sapiens), P26358 | inhibition (reported as % activation of signal), % at 10 µM | 360,000 tested, 0.83% active; in the data active means inhibition above about 50%
Numbers stand for hits; i = inactive; nt = not tested or not shown. Shown are actives, neighbours in structure and some others; about 2.3% of the full set was active somewhere.

SMILES | CSN deneddyl inh | Rpn11 inh | SKN-1 block | SUMO1 PPI mod | MT1-MMP act inh | DNMT1 block
CN(CC(=O)Nc1ccccc1Cl)C(=O)COC(=O)c1cccs1 | i | i | i | i | i | i
O=C1NC(=S)SC1=Cc1ccccc1Cl | i | i | i | i | i | i
O=C(c1ccco1)N1CCN(C(=O)c2cc(-c3ccccc3)nc3ccccc23)CC1 | i | i | i | i | i | i
COC(=O)C[C@@H]1C=C[C@H](NC(=O)Nc2ccc(OC)cc2)[C@@H](CO)O1 | i | nt | i | i | i | nt
CSc1ccccc1NC(=O)c1cccs1 | i | i | i | i | i | i
C=C(C)[C@@H]1C2=CC(C(=O)OC)=C(C[C@H](C(=C)C)[C@H]3O[C@H]3C3=C[C@H]1OC3=O)O2 | i | i | i | i | i | i
COc1ccc(Sc2ccc(/C=C3\C(=O)NN(c4ccccc4)C3=O)o2)cc1 | i | i | i | i | i | 56
Cc1noc(C)c1S(=O)(=O)N1CCCC(C(=O)NCCc2ccc(Cl)cc2)C1 (stereo unspecified) | i | i | 47 | i | i | i
Cc1cccc(C)c1NC(=O)NCCSc1snnc1C | 35 | i | i | i | i | i
CCO[C@@H]1OC(C(=O)O)=C[C@H](c2ccc(C(F)(F)F)cc2)[C@H]1CCCO | i | i | i | i | i | i
COc1cc2c(cc1OC)C(c1ccccc1)N(C(=O)CCl)CC2 (stereo unspecified) | i | i | 34 | i | i | i
N=c1c(C(=O)NCc2ccccc2)cc2c(=O)n3ccccc3nc2n1Cc1ccco1 | i | i | 37 | i | i | i
O=C(/C=C/Nc1ccc(F)cc1F)c1cccs1 | i | i | 59.9 | i | i | i
CCOC(=O)c1c(NC(=O)CSc2nnc(C)s2)sc2c1CCN(C)C2 | 43 | nt | i | i | i | i
CCC(=O)N1CCCC(C)(C(=O)Nc2ccc3oc(CC)nc3c2)C1 (stereo unspecified) | i | i | i | i | i | i
O=C(N/N=C/c1ccc([N+](=O)[O-])cc1)c1cccnc1 | i | i | i | i | i | i
Cc1cccc(C)c1-n1nnnc1C1(C)CCC(=O)N1CC(F)(F)F (stereo unspecified) | i | nt | i | i | i | nt
CCC1CCc2c(sc(N)c2C(N)=O)C1 (stereo unspecified) | i | i | i | 46.9 | i | i
COc1ccc(CCNC(=O)c2ccc3nc(-c4ccco4)c(-c4ccco4)nc3c2)cc1OC | i | i | i | 47 | i | 98
OC(c1cccc(CN2CCCCC2)c1)c1ncc(-c2cccc3ccccc23)[nH]1 (stereo unspecified) | i | i | i | i | i | i
COc1cc(CNC(C)c2ccccc2)cc(Br)c1OCc1ccc(F)cc1 (stereo unspecified) | i | i | 65.5 | i | i | i
C=CCNc1nc(-c2ccc([N+](=O)[O-])cc2)cs1 | i | i | 51 | i | i | i
Fc1ccc(-c2nc(-c3cccs3)no2)cc1 | i | i | 51 | i | i | i
NC1=NC(=Nc2cccc(S(N)(=O)=O)c2)c2ccccc21 | i | i | i | i | i | i
